Laboratory results reported in ChEMBL document CHEMBL5532690, “Antitubercular activity of 2-mercaptobenzothiazole derivatives targeting Mycobacterium tuberculosis type II NADH dehydrogenase” (RSC Med Chem, 2024).
≈ marks a conversion by molar mass, not a printed value.

Key:
[1] = tested on: Mycobacterium tuberculosis variant bovis; assay: Antitubercular activity against Mycobacterium bovis BCG measured after 10 days by liquid broth microdilution assay; format: functional; settings: 240 h, time 10 day
How it was run: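 Broth microdilution in 7H9 with 0.2% glycerol, 0.05% Tween 80 and 10% ADS. Mid-log cultures (OD600 0.4–0.6) were diluted to OD600 0.005 (1.0 × 10^6 CFU ml−1) and added to two-fold serial compound dilutions. Plates were incubated at 37 °C for 10 days and read visually. MIC was the lowest concentration with no turbidity.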

[2] = tested on: Mycobacterium tuberculosis variant bovis; assay: Antitubercular activity against Mycobacterium bovis BCG assessed as inhibition of intracellular ATP synthesis incubated for 24 hrs by BacTiter-Glo microbial cell viability assay; format: functional, organism-based
How it was run: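 Mid-log cultures were adjusted to OD600 0.05 and exposed to compounds at 37 °C for 24 h. BacTiter-Glo reagent was then added for 12 min and luminescence was read. H37Ra and BCG were grown in 7H9 with glycerol, Tween 80 and ADS. mc2 6230 was grown with tyloxapol plus methionine, leucine, arginine and pantothenate. Values are the mean of triplicates.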

## O=C(CSc1nc2ccc([N+](=O)[O-])cc2s1)NC1CCCCC1
[1]
  MIC90: 32 µg/mL (≈ 91.1 µM)
[2]
  IC50: 34.4 µg/mL (≈ 98 µM)

## NNC(=O)c1ccncc1 [ISONIAZID]
[1]
  MIC90: 0.06 µg/mL (≈ 0.438 µM)

## O=C(CSc1nc2ccc(OC(F)(F)F)cc2s1)NC1CCCCC1
[1]
  MIC90: 128 µg/mL (≈ 328 µM)
[2]
  IC50: 30.4 µg/mL (≈ 77.9 µM)

## O=C(CSc1nc2c(Br)cc(C(F)(F)F)cc2s1)NC1CCCCC1
[1]
  MIC90: 64 µg/mL (≈ 141 µM)
[2]
  IC50: 39.8 µg/mL (≈ 87.9 µM)

## CO[C@H]1/C=C/O[C@@]2(C)Oc3c(C)c(O)c4c(O)c(c(/C=N/N5CCN(C)CC5)c(O)c4c3C2=O)NC(=O)/C(C)=C\C=C\[C@H](C)[C@H](O)[C@@H](C)[C@@H](O)[C@@H](C)[C@H](OC(C)=O)[C@@H]1C [RIFAMPIN]
[1]
  MIC90: 0.03 µg/mL (≈ 0.0365 µM)

## O=C(CSc1nc2ccccc2c(=O)[nH]1)NC1CCCCC1
[1]
  MIC90: 1 µg/mL (≈ 3.15 µM)
[2]
  IC50: 4.99 µg/mL (≈ 15.7 µM)

## Cc1cc(C)c2nc(SCC(=O)NC3CCCCC3)sc2c1
[1]
  MIC90: 4 µg/mL (≈ 12 µM)
[2]
  IC50: 13.4 µg/mL (≈ 40.2 µM)

## CC(C)c1ccc2nc(SCC(=O)NC3CCCCC3)sc2c1
[1]
  MIC90: 4 µg/mL (≈ 11.5 µM)
[2]
  IC50: 9.89 µg/mL (≈ 28.4 µM)

## O=C(CSc1nc2ccc(Br)cc2s1)NC1CCCCC1
[1]
  MIC90: 128 µg/mL (≈ 332 µM)
[2]
  IC50: 31.8 µg/mL (≈ 82.4 µM)

## C=C(C)[C@H]1Cc2c(ccc3c2O[C@@H]2COc4cc(OC)c(OC)cc4[C@@H]2C3=O)O1 [ROTENONE]
[1]
  MIC90: > 64 µg/mL

## Cc1ccc2nc(SCC(=O)NC3CCCCC3)sc2c1
[1]
  MIC90: 16 µg/mL (≈ 49.9 µM)
[2]
  IC50: 14.4 µg/mL (≈ 44.9 µM)

## O=C(CSc1nc2c(Br)cc(F)cc2s1)NC1CCCCC1
[1]
  MIC90: 4 µg/mL (≈ 9.92 µM)
[2]
  IC50: 13.5 µg/mL (≈ 33.5 µM)

## O=C(CSc1nc2ccc(Cl)cc2s1)NC1CCCCC1
[1]
  MIC90: 64 µg/mL (≈ 188 µM)
[2]
  IC50: 32.9 µg/mL (≈ 96.4 µM)

## CC(C)/N=c1\cc2n(-c3ccc(Cl)cc3)c3ccccc3nc-2cc1Nc1ccc(Cl)cc1 [CLOFAZIMINE]
[1]
  MIC90: 0.25 µg/mL (≈ 0.528 µM)

## O=C(CSc1nc2ccccc2s1)NC1CCCCC1
[1]
  MIC90: 64 µg/mL (≈ 209 µM)
[2]
  IC50: 33.2 µg/mL (≈ 108 µM)

## O=C(CSc1nc2ccc(F)cc2s1)NC1CCCCC1
[1]
  MIC90: 8 µg/mL (≈ 24.7 µM)
[2]
  IC50: 19.7 µg/mL (≈ 60.6 µM)

## O=C(CSc1nc2c(ccc3ccccc32)s1)NC1CCCCC1
[1]
  MIC90: 64 µg/mL (≈ 180 µM)
[2]
  IC50: 38 µg/mL (≈ 106 µM)

## O=C(CSc1nc2c(Br)cc(OC(F)(F)F)cc2s1)NC1CCCCC1
[1]
  MIC90: 128 µg/mL (≈ 273 µM)
[2]
  IC50: 40.8 µg/mL (≈ 86.9 µM)

## O=C(CSc1nc2ccc(C(F)(F)F)cc2s1)NC1CCCCC1
[1]
  MIC90: 128 µg/mL (≈ 342 µM)
[2]
  IC50: 19.7 µg/mL (≈ 52.6 µM)
